Compounds with a hit are over-represented: about 1.8% of the library has one in this group of screens.
NPY-Y1 PAM-ag: potentiators or agonists of human neuropeptide Y receptor Y1. AID 1304. P25929. activation, % at 3.6 µM. 0.37% of 220,000 active. NPY-Y1 expressing cells, potentiator/agonist activation; in the data active = activation above about 33%, passing the limit was not always enough;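 also: cells stimulated with NPY at EC10 then isoproterenol at EC100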
Target sequence (P25929 whole entry, looked up): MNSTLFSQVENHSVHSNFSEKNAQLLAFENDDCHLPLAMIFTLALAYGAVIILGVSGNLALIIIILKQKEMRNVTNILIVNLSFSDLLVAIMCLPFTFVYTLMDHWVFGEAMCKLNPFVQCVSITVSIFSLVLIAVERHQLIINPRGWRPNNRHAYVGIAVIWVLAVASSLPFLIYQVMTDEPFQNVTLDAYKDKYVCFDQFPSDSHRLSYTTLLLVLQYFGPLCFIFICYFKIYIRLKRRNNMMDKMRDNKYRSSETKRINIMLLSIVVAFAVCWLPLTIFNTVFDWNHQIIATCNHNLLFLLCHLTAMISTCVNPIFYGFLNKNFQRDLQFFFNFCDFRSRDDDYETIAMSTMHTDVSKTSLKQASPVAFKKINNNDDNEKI
NPY-Y2 antag: NPY-Y2 (human) receptor antagonism. NPY-Y2 expressing cells, antagonist mode. inhibition, % at 2.7 µM. 0.99% of 140,000 active; in the data active = inhibition above about 17%
NPY-Y1 antag: blocks the human neuropeptide Y Y1 receptor | P25929 | HEK293-CNG Y1 cells, membrane potential fluorescence; NPY at EC95, then isoproterenol | inhibition, % at 3.6 µM | 1% of 200,000 active | AID 1040;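 active = inhibition above the campaign mean inhibition of all tested compounds plus 3 SD, cut at about 20% in these data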
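Benchmarks – high control isoproterenol alone, low control NPY with isoproterenol · Material – HEK293 Y1/CNG channel cell line · Times – dye 3 h, compound 60 min room temperature, stimulation 45 min · Probe or stimulus – NPY (25 nM), isoproterenol (1 µM), Ro 20-1724 (25 µM) · Evaluation – % inhibition of NPY effect · Signal – fluorescence, membrane potential probe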
NPY2 pot ag: human NPY-Y2 potentiation or agonism, primary screen; P49146; cells expressing NPY-Y2, potentiator/agonist read-out; activation, % at 3.6 µM; 0.45% of 220,000 active; AID 1359; in the data active = activation above about 27%;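 also: cells stimulated with NPY near EC25 plus isoproterenol at EC100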
NPY-Y1 antag ct: antagonizes human NPY-Y1, counter-screen to NPY-Y2 antagonists; shares compounds with NPY-Y2 antag; cell-based NPY-Y1 antagonism counterscreen; inhibition, % at 3.6 µM; 19% of 710 active; AID 1256; in the data active = inhibition above about 20%;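 also: cells challenged with NPY then isoproterenol with cAMP sensed through a CNG channel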
NPY-Y2 ant conf: human NPY-Y2 antagonism, confirmation. inhibition, % at 2.8 µM. AID 1257. HEK293 NPY-Y2 CNG channel, membrane potential fluorescence. shares compounds with NPY-Y2 antag. 32% of 710 active;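 active = mean inhibition of triplicate wells above the hit cutoff set in the primary screen, cut at about 17% in these data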
Each line names hits and unclear results; the compound was inactive in the other large screens (follow-up assays come after a bar, where shown).

Cc1onc(-c2c(F)cccc2Cl)c1C(=O)N1CCN(c2ncc(Br)cn2)CC1	none (no result: NPY-Y2 antag, NPY-Y1 antag)
O=C(C[n+]1ccccc1)Nc1ccccc1Br	none (no result: NPY-Y2 antag)
COc1cccc(-c2nc(CS(=O)(=O)CC(=O)NCc3ccccc3OC)c(C)o2)c1	NPY-Y2 antag 22.2 | NPY-Y1 antag ct inactive | NPY-Y2 ant conf inactive
Clc1ccc(OCc2cc(-c3ccccc3)no2)cc1Cl	NPY-Y2 antag 23 | NPY-Y1 antag ct 39 | NPY-Y2 ant conf 39
O=C(NCCCn1ccnc1)/C(=C\c1cccs1)NC(=O)c1ccco1	none
CC(C)C(c1nnnn1Cc1ccco1)N1CCN(C2CCCC2)CC1 (stereo not given)	none
COc1cccc2sc(N(CCCN(C)C)C(=O)c3sc4ccccc4c3Cl)nc12	NPY-Y2 antag 27 | NPY-Y1 antag ct inactive | NPY-Y2 ant conf inactive
Cc1ccc(C(C(=O)NC2CCCCC2)N(Cc2cccnc2)C(=O)C2COc3ccccc3O2)o1 (stereo not given)	NPY-Y2 antag 25 | NPY-Y1 antag ct inactive | NPY-Y2 ant conf inactive
CCc1[nH]nc2c1C(c1cccnc1)C(C#N)=C(N)O2 (stereo not given)	none
O=C(NCCNS(=O)(=O)c1ccccc1)c1cc(OCC(F)(F)F)ccc1OCC(F)(F)F	none
COc1ccc(C(=O)N/C(=C/c2cccs2)C(=O)NCCCn2ccnc2)cc1OC	NPY-Y2 antag 22 | NPY-Y1 antag ct inactive | NPY-Y2 ant conf inactive
Cn1c2ccccc2c2cc(/C=C(\NC(=O)c3ccccc3)C(=O)O)ccc21	none (no result: NPY-Y2 antag, NPY-Y1 antag)
CCOC(=O)c1sc(NC(=O)CC)nc1C	none (no result: NPY-Y2 antag)
COc1ccc(-c2nnc3n2N=C(c2cccc(Br)c2)CS3)cc1OC	NPY-Y2 antag 19 | NPY-Y1 antag ct inactive | NPY-Y2 ant conf inactive
O=C(Nc1ccccc1)c1ccc(-c2ccc(Br)cc2)o1	NPY-Y2 antag 29 | NPY-Y1 antag ct inactive | NPY-Y2 ant conf inactive
CCN(CC)C(=O)CSc1nc(-c2ccc(C)cc2)nc2c1COC(C)(C)C2	NPY-Y2 antag 19.9 | NPY-Y1 antag ct inactive | NPY-Y2 ant conf inactive
C/C(Cn1nnc([N+](=O)[O-])n1)=N\NC(=O)c1ccc(O)cc1O	NPY-Y2 antag 25 | NPY-Y1 antag ct inactive | NPY-Y2 ant conf inactive
CCSc1nc2ccc(OC)cc2cc1C#N	NPY-Y2 antag 21 | NPY-Y1 antag ct inactive | NPY-Y2 ant conf 20
CC(C)OC(=O)/C(=C/c1ccc2c(c1)c1ccccc1n2C)NC(=O)c1ccccc1	NPY-Y2 antag 20.7 | NPY-Y1 antag ct inactive | NPY-Y2 ant conf 19.8
CCOC(=O)c1ccc(N2C(=O)c3n[nH]c(-c4ccco4)c3C2c2ccc([N+](=O)[O-])cc2)cc1 (stereo not given)	NPY-Y2 antag 26 | NPY-Y1 antag ct 22 | NPY-Y2 ant conf inactive
Cc1cccc(Cc2cnc(N3C(=N)SC(C)C3=O)s2)c1 (stereo not given)	none (no result: NPY-Y2 antag)
N#Cc1cc2ccccc2nc1SCC(=O)Nc1ccccc1N1CCOCC1	NPY-Y2 antag 17 | NPY-Y1 antag ct inactive | NPY-Y2 ant conf inactive
CCc1n[nH]c(=S)n1/N=C/c1cc(Br)c(OC)cc1OC	NPY-Y2 antag 20.9 | NPY-Y1 antag ct inactive | NPY-Y2 ant conf 18.3
CC(=O)c1cc(CC=C(C)C)c(O)c(CC=C(C)C)c1O	NPY-Y2 antag 25 | NPY-Y1 antag ct inactive | NPY-Y2 ant conf inactive
Cc1nc2ccccn2c(=O)c1CCN1CCC(C(=O)c2ccc(F)cc2)CC1	none
Clc1ccc(CSc2cc3c(nn2)-c2ccccc2CC3)cc1Cl	NPY-Y2 antag 20 | NPY-Y1 antag ct inactive | NPY-Y2 ant conf 36
Cc1cccc(-n2ccnc2SCC(=O)N2CCCc3ccccc32)c1C	NPY-Y2 antag 21 | NPY-Y1 antag ct inactive | NPY-Y2 ant conf 47
Cc1nc(-c2ccccc2)sc1C(N)=O	none
CC(C)(C)n1nnnc1C(c1cccs1)N(Cc1ccc(Cl)cc1)CC1CCCO1 (stereo not given)	NPY-Y2 antag 28 | NPY-Y1 antag ct inactive | NPY-Y2 ant conf inactive
CN(C)c1cc(-c2ccc(Cl)cc2Cl)oc(=O)c1Cl	none (no result: NPY-Y2 antag, NPY-Y1 antag)
CCN(CC)CC#CCC(C)(c1ccccc1)c1ccccc1	NPY-Y2 antag 18 | NPY-Y1 antag ct inactive | NPY-Y2 ant conf 21
CCS(=O)(=O)c1nc(S(=O)(=O)c2ccc(C)cc2)c(NCCCN(C)C)s1	none (no result: NPY-Y2 antag)
C=CCSc1nnc(CC(OC)OC)n1-c1ccccc1	none (no result: NPY-Y2 antag)
O=C(O)CSc1nnc(-c2ccc3c(c2)OCO3)o1	NPY-Y2 antag 31 | NPY-Y1 antag ct inactive | NPY-Y2 ant conf 18
